Experimental data as given in publication PMC7003992 (Journal of medicinal chemistry, 2019).
Where two headings read alike, the source gives them in different places. One block for each compound: values may come before it.

Experiments:
NTR1 [1] = target: T1, NTR1 (Homo sapiens, UniProt P30989); assay: β-Arrestin2-GFP NTR1 high content assay; format: cell-based
Target sequence in this assay (P30989 whole entry, species assumed): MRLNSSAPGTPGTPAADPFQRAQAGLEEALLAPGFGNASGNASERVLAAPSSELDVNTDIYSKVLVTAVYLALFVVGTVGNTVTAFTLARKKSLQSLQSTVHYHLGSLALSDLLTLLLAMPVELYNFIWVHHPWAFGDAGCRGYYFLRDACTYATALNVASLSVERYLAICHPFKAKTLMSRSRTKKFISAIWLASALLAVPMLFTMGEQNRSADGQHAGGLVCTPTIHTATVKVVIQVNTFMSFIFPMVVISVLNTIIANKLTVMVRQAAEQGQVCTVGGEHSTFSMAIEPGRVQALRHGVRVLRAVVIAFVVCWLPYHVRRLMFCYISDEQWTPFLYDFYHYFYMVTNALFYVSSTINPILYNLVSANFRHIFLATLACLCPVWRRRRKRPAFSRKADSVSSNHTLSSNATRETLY

NTR1 [2] = target: T1, NTR1; conditions: cited from earlier work
Target sequence in this assay (P30989 whole entry, species assumed): as above

NTR1 [3] = target: T1, NTR1; assay: Ca2+ flux assay; format: cell-based
Target sequence in this assay (P30989 whole entry, species assumed): as above

NTR2 [4] = target: T2, NTR2 (Homo sapiens, UniProt O95665); assay: [125I]-NT radioligand binding to cell membranes; conditions: [125I]-NT 0.02 nM
Target sequence in this assay (O95665 whole entry): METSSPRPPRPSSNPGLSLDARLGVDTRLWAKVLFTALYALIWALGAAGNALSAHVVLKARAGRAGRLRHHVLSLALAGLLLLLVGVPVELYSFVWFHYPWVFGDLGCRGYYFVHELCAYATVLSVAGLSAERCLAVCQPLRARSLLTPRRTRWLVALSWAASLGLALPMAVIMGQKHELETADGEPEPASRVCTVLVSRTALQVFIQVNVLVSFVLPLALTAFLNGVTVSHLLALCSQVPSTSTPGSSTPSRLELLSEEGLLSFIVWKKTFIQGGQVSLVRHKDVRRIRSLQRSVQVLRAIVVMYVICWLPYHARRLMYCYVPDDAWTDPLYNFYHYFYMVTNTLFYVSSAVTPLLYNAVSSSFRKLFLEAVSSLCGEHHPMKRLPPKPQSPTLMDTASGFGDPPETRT

NTR1 [5] = target: T1, NTR1; assay: [125I]-NT radioligand binding to cell membranes; conditions: [125I]-NT 0.02 nM, increasing concentrations of compound
Target sequence in this assay (P30989 whole entry): as the sequence (P30989 whole entry, species assumed) above

GPR55 = GPR55 (Homo sapiens, UniProt Q9Y2T6); assay: GPCR cross reactivity, high-content assay format; format: cell-based
[6] = tested on: dopamine transporter knockout (DAT−/−) mice; assay: Open field locomotor activity in dopamine transporter knockout mice; format: in vivo, mouse; conditions: 2 hr post-treatment
How it was run: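 Male and female DAT KO mice on a C57BL/6J background, 12–24 wk, 18–30 g, age- and sex-matched, randomised, tested early in the light cycle. After 30 min open-field acclimation, dosed at 10 ml/kg i.p. (vehicle 4% DMSO in saline) or p.o. as HCl salt in distilled water (after 5 daily water-gavage habituations). Infrared beam-break horizontal distance in 5-min bins; total summed 30–150 min.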

NTR2 [7] = target: T2, NTR2; assay: NTR2 counterscreen, same high-content β-arrestin format; format: cell-based; conditions: high-content assay format
Target sequence in this assay (O95665 whole entry, species assumed): as the sequence (O95665 whole entry) above

mouse NTR = mouse NTR (Mus musculus, UniProt O88319); assay: [125I]-NT radioligand binding to cell membranes; conditions: [125I]-NT 0.02 nM
[8] = Adverse effects in dosed animals; format: in vivo; conditions: animals dosed in the DAT knockout mouse study
K-opioid = K-opioid (Homo sapiens, UniProt P41145); assay: GPCR cross reactivity, high-content assay format; format: cell-based
GPR35 = GPR35 (Homo sapiens, UniProt Q9HC97); assay: GPCR cross reactivity, high-content assay format; format: cell-based
GPR35, sequence (Q9HC97 whole entry, species assumed): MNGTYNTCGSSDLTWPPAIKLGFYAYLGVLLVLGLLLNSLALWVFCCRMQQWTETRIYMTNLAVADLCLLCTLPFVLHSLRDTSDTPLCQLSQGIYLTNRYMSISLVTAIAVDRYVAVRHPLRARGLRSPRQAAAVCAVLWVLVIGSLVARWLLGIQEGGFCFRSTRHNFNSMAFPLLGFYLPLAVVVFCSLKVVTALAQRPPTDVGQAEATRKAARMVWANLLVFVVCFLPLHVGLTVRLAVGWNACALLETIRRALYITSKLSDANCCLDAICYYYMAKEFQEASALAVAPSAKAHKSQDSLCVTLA

GPR55, sequence (Q9Y2T6 whole entry, species assumed): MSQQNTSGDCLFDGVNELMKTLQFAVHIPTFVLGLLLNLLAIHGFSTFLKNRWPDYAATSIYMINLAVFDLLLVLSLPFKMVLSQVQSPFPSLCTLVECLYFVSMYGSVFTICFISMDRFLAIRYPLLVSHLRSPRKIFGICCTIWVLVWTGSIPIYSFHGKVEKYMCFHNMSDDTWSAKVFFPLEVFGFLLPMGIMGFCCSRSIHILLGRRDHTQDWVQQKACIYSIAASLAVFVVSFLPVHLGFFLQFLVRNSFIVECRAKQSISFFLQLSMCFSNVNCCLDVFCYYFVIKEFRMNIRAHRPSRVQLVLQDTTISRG
K-opioid, sequence (P41145 whole entry): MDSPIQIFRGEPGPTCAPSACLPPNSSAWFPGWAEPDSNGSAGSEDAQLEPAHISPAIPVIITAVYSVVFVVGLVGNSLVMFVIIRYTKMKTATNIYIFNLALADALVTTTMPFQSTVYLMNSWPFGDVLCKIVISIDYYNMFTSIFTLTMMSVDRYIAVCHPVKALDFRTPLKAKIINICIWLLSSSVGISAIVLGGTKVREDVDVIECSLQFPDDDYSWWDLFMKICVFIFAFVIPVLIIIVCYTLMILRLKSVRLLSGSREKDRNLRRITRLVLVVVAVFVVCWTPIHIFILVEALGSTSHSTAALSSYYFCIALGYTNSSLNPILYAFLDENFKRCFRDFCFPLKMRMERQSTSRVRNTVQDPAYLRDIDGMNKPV
mouse NTR, sequence (O88319 whole entry): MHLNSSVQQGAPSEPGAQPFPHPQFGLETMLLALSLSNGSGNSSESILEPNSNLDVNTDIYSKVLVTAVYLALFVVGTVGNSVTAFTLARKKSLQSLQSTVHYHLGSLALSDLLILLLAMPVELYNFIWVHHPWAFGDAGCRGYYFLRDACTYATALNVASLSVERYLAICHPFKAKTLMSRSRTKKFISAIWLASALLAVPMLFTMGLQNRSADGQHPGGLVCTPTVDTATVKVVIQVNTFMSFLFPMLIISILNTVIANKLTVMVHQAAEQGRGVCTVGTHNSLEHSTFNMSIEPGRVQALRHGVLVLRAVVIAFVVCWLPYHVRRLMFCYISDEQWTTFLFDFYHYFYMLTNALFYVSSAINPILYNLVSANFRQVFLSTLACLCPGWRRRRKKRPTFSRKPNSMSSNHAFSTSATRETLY

EC50 (β-Arrestin2-GFP NTR1 potency) (NTR1 [1]; relative to the EC100 (100 nM) of the NT(8–13) peptide control, average ± SEM (n=4 unless otherwise noted in parentheses)): not active
Structure (SMILES): COc1cc2nc(C3CC3)nc(C3CCN(c4ccccc4OC)CC3)c2cc1OC [19a]

Emax (NTR1 [1]): 100%
Structure (SMILES): COc1cc2nc(C3CC3)nc(N3CCN(c4ccccc4OC)CC3)c2cc1OC [compound 7]
activity in Ca2+ flux assay, compound alone (NTR1 [2]): no activity

activity in Ca2+ flux assay, compound alone (NTR1 [3]; compound alone, without NT): no activity | shift of the NT EC50 in the Ca2+ flux assay (NTR1 [3]; rightward shift in the presence of 2.15 μM compound): > 30 fold | enhancement of neurotensin peptide binding (NTR2 [4]): but not human NTR2 | enhancement of neurotensin peptide binding (NTR1 [5]): significant enhancement | effect on the potency of NT in the NTR1 high-content (β-arrestin2-GFP) assay (NTR1 [1]; 18 (SBI-553) 0.5−356 nM): no effect | cross reactivity (GPR55): no cross reactivity | cross reactivity (NTR2 [7]): no cross reactivity | enhancement of neurotensin peptide binding (mouse NTR): significant enhancement | cross reactivity (K-opioid): no cross reactivity | cross reactivity (GPR35): no cross reactivity
Structure (SMILES): COc1ccccc1C1CCN(c2nc(C3(F)CC3)nc3ccc(N(C)CCO)cc23)CC1 [compound 18, 2-({2-(1-Fluoro-cyclopropyl)-4-[4-(2-methoxy-phenyl)-piperidin-1-yl]-quinazolin-6-yl}-methyl-amino)-ethanol]
effect on basal hyperlocomotion ([6]; IP dosing, 12 mg/kg): attenuated hyperlocomotion | effect on basal hyperlocomotion ([6]; PO dosing, 10, 30 or 100 mg/kg as the HCl salt): attenuated hyperlocomotion | adverse effects in dosed animals [8]: did not show any adverse effects
